Data from ChEMBL document CHEMBL4613319, “Novel Dithiolane-Based Ligands Combining Sigma and NMDA Receptor Interactions as Potential Neuroprotective Agents” (ACS Med Chem Lett, 2020).
Activity calls are given as the source filed them. The rule behind the calls is not given here.

Legend:
[1] = target: Sigma non-opioid intracellular receptor 1 (Homo sapiens, UniProt Q99720); assay: Displacement of [3H]-pentazocine from human Sigma 1 receptor by radioligand displacement assay
Method in brief: (§1)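 S1R labelled selectively with [3H]-(+)pentazocine in a radioligand displacement assay. Affinity is expressed as inhibition constant (Ki).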

[2] = target: Sigma intracellular receptor 2 (Homo sapiens, UniProt Q5BJF2); assay: Displacement of [3H]-ditolylguanidine from human Sigma 2 receptor by radioligand displacement assay
Method in brief: (§2)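 Radioligand displacement with [3H]-ditolylguanidine as the S2R label. Cold (+)-pentazocine is included to mask S1R sites. Results are reported as Ki.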

Cavia porcellus = species on record: Cavia porcellus; assay: Selectivity index, ratio of Ki for sigma 1 receptor in guinea pig brain cortex membranes to Ki for sigma 2 receptor in guinea pig brain cortex membranes; assay type: cell membranes
SH-SY5Y [3] = assay: Neuroprotective activity against NMDA-induced cell death in human SH-SY5Y cells at 5 uM incubated for 24 hrs by MTT assay; assay type: functional, cell-based
Method in brief: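 SH-SY5Y neuroblastoma cells are incubated 24 h with NMDA 250 μM and compound at 0.1, 0.5, 1.0 or 5.0 μM. Memantine serves as positive control. Read-out is % cell viability, mean ± SD of three independent experiments.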

SH-SY5Y [4] = assay: Neuroprotective activity against rotenone-induced cell death in human SH-SY5Y cells at 5 uM in presence of PB212 incubated for 24 hrs by MTT assay; assay type: functional, cell-based
Method in brief: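 SH-SY5Y cells receive rotenone 25 μM plus the S1R antagonist PB212 (5 μM) and compound at 1.0 or 5.0 μM. Output is % cell viability, mean ± SD of three independent experiments.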

SH-SY5Y [5] = assay: Neuroprotective activity against rotenone-induced cell death in human SH-SY5Y cells at 1 uM incubated for 24 hrs by MTT assay; assay type: functional, cell-based
Method in brief: (§3)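 Rotenone 25 μM is the toxic insult to SH-SY5Y cells, with test compound at 1.0 or 5.0 μM. Protection is reported as % cell viability, mean ± SD of three independent experiments.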

SH-SY5Y [6] = assay: Neuroprotective activity against rotenone-induced cell death in human SH-SY5Y cells at 5 uM incubated for 24 hrs by MTT assay; assay type: functional, cell-based; method in brief: as §3
[7] = target: T1, Glutamate NMDA receptor (Rattus norvegicus) (UniProt P35439+Q00959+Q00960+Q00961+Q62645+Q8VHN2+Q9R1M7); assay: Negative allosteric modulator of NMDA receptor assessed as NMDA-induced current in Sprague-Dawley rat Primary cortical neuron at 0.1 uM by whole cell patch clamp method relative to control; assay type: cell-based; settings: Cortical neurone
Method in brief: (§4)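 Whole-cell patch clamp on cortical neurons in primary culture. Currents are evoked by NMDA 100 μM plus glycine 1 μM, with the compound applied at increasing concentrations. The effect is expressed as % of the control current, mean ± SE of n cells.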

[8] = target: T1, Glutamate NMDA receptor (Rattus norvegicus); assay: Negative allosteric modulator of NMDA receptor assessed as NMDA-induced current in Sprague-Dawley rat Primary cortical neuron at 10 uM by whole cell patch clamp method relative to control; assay type: cell-based; settings: Cortical neurone; method in brief: as §4
[9] = target: T1, Glutamate NMDA receptor (Rattus norvegicus); assay: Negative allosteric modulator of NMDA receptor assessed as NMDA-induced current in Sprague-Dawley rat Primary cortical neuron at 1 uM by whole cell patch clamp method relative to control; assay type: cell-based; settings: Cortical neurone; method in brief: as §4
[10] = Displacement of [3H][…]-DTG from sigma 2 receptor in guinea pig brain cortex membranes after 150 mins by liquid scintillation counter method; assay type: cell membranes, Cavia porcellus; method in brief: as §2
SH-SY5Y [11] = assay: Neuroprotective activity against NMDA-induced cell death in human SH-SY5Y cells at 0.1 to 0.5 uM incubated for 24 hrs by MTT assay relative to control; assay type: functional
[12] = target: Sigma non-opioid intracellular receptor 1 (Cavia porcellus, UniProt Q60492); assay: Displacement of [3H](+)-pentazocine from sigma 1 receptor in guinea pig brain cortex membranes after 150 mins by scintillation counting analysis; assay type: cell membranes; method in brief: as §1
SH-SY5Y [13] = assay: Neuroprotective activity against NMDA-induced cell death in human SH-SY5Y cells at 0.5 to 1 uM incubated for 24 hrs by MTT assay relative to control; assay type: functional
SH-SY5Y [14] = assay: Neuroprotective activity against oligomycin-induced cell death in human SH-SY5Y cells at 5 uM incubated for 24 hrs by MTT assay relative to control; assay type: functional
Method in brief: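 SH-SY5Y cells were exposed to oligomycin (2.5 μM) as the toxic stimulus in the presence of test compound. Protection was scored as % cell viability.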

SH-SY5Y [15] = assay: Neuroprotective activity against NMDA-induced cell death in human SH-SY5Y cells at 0.1 uM in presence of PB212 incubated for 24 hrs by MTT assay; assay type: functional, cell-based
Method in brief: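 SH-SY5Y cells are exposed to NMDA 250 μM together with compound at 0.1 μM. This is done with and without the S1R antagonist PB212 (5 μM). Data are % cell viability, mean ± SD of three independent experiments.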

Chain of Sigma non-opioid intracellular receptor 1 (Homo sapiens, UniProt Q99720) (Q99720 whole entry): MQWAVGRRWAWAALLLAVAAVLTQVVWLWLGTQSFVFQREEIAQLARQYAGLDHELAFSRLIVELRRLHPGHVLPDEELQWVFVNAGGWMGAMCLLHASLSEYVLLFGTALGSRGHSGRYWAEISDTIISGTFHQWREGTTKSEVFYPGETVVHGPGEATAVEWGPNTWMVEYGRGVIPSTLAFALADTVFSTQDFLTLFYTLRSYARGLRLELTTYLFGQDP
Chain of Sigma intracellular receptor 2 (Q5BJF2 whole entry): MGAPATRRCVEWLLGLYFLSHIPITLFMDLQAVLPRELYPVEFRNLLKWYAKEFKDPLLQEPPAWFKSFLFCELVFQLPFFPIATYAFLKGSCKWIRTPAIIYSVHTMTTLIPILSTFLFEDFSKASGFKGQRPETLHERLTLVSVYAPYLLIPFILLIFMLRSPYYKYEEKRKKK
Chain of Sigma non-opioid intracellular receptor 1 (Cavia porcellus, UniProt Q60492) (Q60492 whole entry): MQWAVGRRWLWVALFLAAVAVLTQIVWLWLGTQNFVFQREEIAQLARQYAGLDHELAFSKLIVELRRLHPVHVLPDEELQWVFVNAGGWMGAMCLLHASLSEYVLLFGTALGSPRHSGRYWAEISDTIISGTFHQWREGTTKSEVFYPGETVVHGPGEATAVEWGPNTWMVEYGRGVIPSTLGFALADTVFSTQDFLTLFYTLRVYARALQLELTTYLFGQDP

Compound	Ki [1]	Ki [2]	further results
O=C(O)C(=O)O.c1ccc(CN2CCN(CC3COC4(CCCCC4)O3)CC2)cc1 (configuration not stated)			Ratio Ki (Cavia porcellus): 47; Activity (SH-SY5Y [3]): inactive; Activity (SH-SY5Y [4]): inactive; Activity (SH-SY5Y [5]): Active; Activity (SH-SY5Y [6]): Active; inhibition [7]: 34%; inhibition [8]: 110%; inhibition [9]: 18%; Ki [10]: 35 nM; Activity (SH-SY5Y [11]): >85%
O=C(O)C(=O)O.c1ccc(CN2CCN(CC3CSC4(CCCCC4)O3)CC2)cc1 (configuration not stated)			Ratio Ki (Cavia porcellus): 72; Activity (SH-SY5Y [3]): inactive; Activity (SH-SY5Y [4]): inactive; Activity (SH-SY5Y [5]): Active; Ki [12]: 1.3 nM; Activity (SH-SY5Y [6]): Active; Activity (SH-SY5Y [13]): 72 - 75%; Ki [10]: 91 nM; Activity (SH-SY5Y [14]): >60%
C[C@]1(c2ccccc2)SC[C@H](CN2CCC(Cc3ccccc3)CC2)S1	68 nM	85 nM	
c1ccc(CC2CCN(C[C@@H]3CS[C@]4(CCCc5ccccc54)S3)CC2)cc1	129 nM	93 nM	
CC12CC3CC(C)(C1)CC(N)(C3)C2			Activity (SH-SY5Y [3]): inactive
O=C(O)C(=O)O.O=C(O)C(=O)O.c1ccc(CN2CCN(CC3CSCS3)CC2)cc1 (configuration not stated)	2.1 nM	90 nM	Activity (SH-SY5Y [15]): inactive; Activity (SH-SY5Y [3]): inactive; Activity (SH-SY5Y [4]): inactive; Activity (SH-SY5Y [5]): Active; Activity (SH-SY5Y [11]): >85%
c1ccc(CC2CCN(C[C@H]3CS[C@@]4(CCCCc5ccccc54)S3)CC2)cc1	195 nM	158 nM	
CC1(C)SCC(CN2CCN(Cc3ccccc3)CC2)S1 (configuration not stated)	0.6 nM	3.3 nM	
O=C(O)C(=O)O.c1ccc(CC2CCN(CC3CSC4(CCCCC4)S3)CC2)cc1 (configuration not stated)			Activity (SH-SY5Y [3]): inactive; Activity (SH-SY5Y [4]): inactive; Activity (SH-SY5Y [5]): Active; Ki [12]: 12 nM; Ki [10]: 5 nM; Activity (SH-SY5Y [11]): >85%
O=C(O)C(=O)O.c1ccc(CC2CCN(CC3CSCS3)CC2)cc1 (configuration not stated)	0.5 nM	12 nM	Activity (SH-SY5Y [3]): inactive; Activity (SH-SY5Y [13]): 72 - 75%
CC1(C)OCC(CN2CCC(Cc3ccccc3)CC2)O1 (configuration not stated)	0.6 nM	6.2 nM	

More lines, in order of falling Ki [1], values ahead:

Ki [1]	Ki [2]	Compound	further results
107 nM	65 nM	c1ccc(CC2CCN(C[C@H]3CS[C@]4(CCc5ccccc54)S3)CC2)cc1	
76 nM	63 nM	C[C@]1(c2ccccc2)SC[C@@H](CN2CCC(Cc3ccccc3)CC2)S1	
71 nM	30 nM	c1ccc(CC2CCN(C[C@@H]3CS[C@]4(CCc5ccccc54)S3)CC2)cc1	
68 nM	107 nM	c1ccc(CC2CCN(C[C@@H]3CS[C@@]4(CCCCc5ccccc54)S3)CC2)cc1	
54 nM	71 nM	c1ccc(CC2CCN(CC3CSC4(S3)c3ccccc3-c3ccccc34)CC2)cc1 (configuration not stated)	
52 nM	87 nM	c1ccc(CC2CCN(C[C@@H]3CS[C@@]4(CCCc5ccccc54)S3)CC2)cc1	
5.4 nM	182 nM	CC1(C)OCC(CN2CCN(Cc3ccccc3)CC2)O1 (configuration not stated)	
4.2 nM	3 nM	c1ccc(CC2CCN(CC3CSC4(CCCC4)S3)CC2)cc1 (configuration not stated)	
2 nM	0.59 nM	CC1(C)SCC(CN2CCC(Cc3ccccc3)CC2)S1 (configuration not stated)	
1.7 nM	8.1 nM	c1ccc(CC2CCN(CC3CSC4(CCCCCC4)S3)CC2)cc1 (configuration not stated)	
